Laboratory results as given in ChEMBL document CHEMBL1150857, “Dendocarbins A--N, new drimane sesquiterpenes from the nudibranch Dendrodoris carbunculosa” (J Nat Prod, 2001).
Values after ≈ are worked out from the molar mass of the structure shown.

What was measured:
Format in all cases: functional, cell-based
P388 [1] = experiment: Cytotoxicity against adriamycin-resistant mouse P388 cells in absence of 0.1 ug/mL adriamycin
How it was run: (§1)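 Murine leukemia P388 lines were tested: the drug-sensitive strain (P388/S), the adriamycin-resistant line (P388/ADR) and the vincristine-resistant line (P388/VCR). Cytotoxicity was expressed as IC50.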

P388 [2] = experiment: Cytotoxicity against adriamycin-resistant mouse P388 cells in presence of 0.1 ug/mL adriamycin
P388 [3] = experiment: Cytotoxicity against drug-sensitive mouse P388 cells; how it was run: as §1
P388 [4] = experiment: Cytotoxicity against vincristine-resistant mouse P388 cells in absence of 0.004 ug/mL vincristine; how it was run: as §1
P388 [5] = experiment: Cytotoxicity against vincristine-resistant mouse P388 cells in presence of 0.004 ug/mL vincristine

| Compound | IC50 (P388 [1]) | IC50 (P388 [2]) | IC50 (P388 [3]) | IC50 (P388 [4]) | IC50 (P388 [5]) |
| --- | --- | --- | --- | --- | --- |
| CC(=O)O[C@@H]1OC(=O)C2=CC[C@H]3C(C)(C)CCC[C@]3(C)[C@H]21 | 8 µg/mL | 10.1 µg/mL | 10.2 µg/mL (≈ 34.9 µM) | 10.2 µg/mL (≈ 34.9 µM) | 9 µg/mL |
| CC1(C)CCC[C@]2(C)C3=C(CC[C@@H]12)C(=O)O[C@@H]3O | 2.5 µg/mL | 2.5 µg/mL | 3.2 µg/mL (≈ 12.8 µM) | 2.5 µg/mL (≈ 9.99 µM) | 2.5 µg/mL |
| CC1(C)CCC[C@]2(C)C3=C(C(=O)OC3O)[C@H](O)C[C@@H]12 (mixture of isomers) [DENDOCARBIN L/DENDOCARBIN M] | > 25 µg/mL | > 25 µg/mL | > 25 µg/mL | > 25 µg/mL | > 25 µg/mL |
| CC1(C)CCC[C@]2(C)[C@@H]3C(=CC[C@@H]12)C(=O)O[C@H]3O [DENDOCARBIN A] | > 25 µg/mL | > 25 µg/mL | > 25 µg/mL | > 25 µg/mL | > 25 µg/mL |
| CC1(C)C[C@H](O)C[C@]2(C)[C@H]3C(=O)OCC3=CC[C@@H]12 [DENDOCARBIN B] | 7 µg/mL | 10.5 µg/mL | 11.5 µg/mL (≈ 45.9 µM) | 10.2 µg/mL (≈ 40.7 µM) | 9 µg/mL |
| CC1(C)CCC[C@]2(C)[C@@H]3C(=C[C@H](O)[C@@H]12)CO[C@H]3O [DENDOCARBIN C] | > 25 µg/mL | > 25 µg/mL | > 25 µg/mL | > 25 µg/mL | > 25 µg/mL |
| CC1(C)CCC[C@]2(C)[C@H]3[C@H](O)OC(=O)[C@@]3(O)CC[C@@H]12 [DENDOCARBIN D] | 16 µg/mL | 16 µg/mL | 15 µg/mL (≈ 55.9 µM) | 16 µg/mL (≈ 59.6 µM) | 14 µg/mL |
| CC1(C)[C@@H](O)CC[C@]2(C)[C@H]3C(=O)OC(=O)C3=CC[C@@H]12 [DENDOCARBIN E] | 19 µg/mL | > 25 µg/mL | > 25 µg/mL | 22.5 µg/mL (≈ 85.1 µM) | > 25 µg/mL |
| C[C@@]1(CO)CCC[C@]2(C)[C@H]3C(=O)OC(=O)C3=CC[C@@H]12 [DENDOCARBIN F] | > 25 µg/mL | 22 µg/mL | > 25 µg/mL | > 25 µg/mL | > 25 µg/mL |
| CC1(C)CCC[C@]2(C)[C@H]3C(=O)OC(=O)C3=C[C@H](O)[C@@H]12 [DENDOCARBIN G] | > 25 µg/mL | > 25 µg/mL | > 25 µg/mL | > 25 µg/mL | > 25 µg/mL |
| CC1(C)CCC[C@]2(C)[C@H]3C(=O)OC(=O)C3=CC[C@@H]12 [DENDOCARBIN H] | 10.1 µg/mL | 10.5 µg/mL | 10.8 µg/mL (≈ 43.5 µM) | 10.1 µg/mL (≈ 40.7 µM) | 8 µg/mL |
| CCOC1OC(=O)C2=C1[C@@H](O)C[C@H]1C(C)(C)CCC[C@]21C (stereo not given in full) [DENDOCARBIN I] | 8 µg/mL | 10 µg/mL | 10 µg/mL (≈ 34 µM) | 10.2 µg/mL (≈ 34.6 µM) | 10.2 µg/mL |
| CCO[C@H]1OC(=O)C2=C1[C@@]1(C)CCCC(C)(C)[C@@H]1C[C@H]2O [DENDOCARBIN J] | 11 µg/mL | 8 µg/mL | 17 µg/mL (≈ 57.7 µM) | 4 µg/mL (≈ 13.6 µM) | 4 µg/mL |
| CCO[C@@H]1OC(=O)C2=C1[C@@]1(C)CCCC(C)(C)[C@@H]1C[C@H]2O [DENDOCARBIN K] | 9 µg/mL | 10.5 µg/mL | 10.5 µg/mL (≈ 35.7 µM) | 10.5 µg/mL (≈ 35.7 µM) | 9 µg/mL |
| CC1(C)CCC[C@]2(C)[C@H]3[C@H](O)OC[C@]34O[C@@H]4[C@H](O)[C@@H]12 [DENDOCARBIN N] | > 25 µg/mL | > 25 µg/mL | > 25 µg/mL | > 25 µg/mL | > 25 µg/mL |
| CC1(C)CCC[C@]2(C)[C@@H]3C(=CC[C@@H]12)CO[C@H]3O [ISODRIMENINOL] | 18 µg/mL | 18 µg/mL | 13 µg/mL (≈ 55 µM) | 22 µg/mL (≈ 93.1 µM) | > 25 µg/mL |
